Experiments:
MT4 = experiment: Cytotoxicity against human MT4 cells upto 20 uM after 24 hrs; assay type: cell-based; conditions: mt4, 24 h
[1] = biological target: Human immunodeficiency virus type 1 integrase (Human immunodeficiency virus 1, UniProt Q7ZJM1); experiment: Inhibition of HIV1 recombinant integrase strand transfer activity
Method in brief: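 Strand transfer by recombinant HIV-1 integrase (0.1 µM) preassembled on immobilized oligonucleotides. Inhibition is relative to a no-inhibitor control run in quadruplicate and averaged, with background subtracted. IC50 given as mean of three experiments with standard deviation.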

[2] = tested on: Human immunodeficiency virus 1; experiment: Antiviral activity against HIV1 3B infected in human MT4 cells assessed as inhibition of replication after 3 days by ELISA; assay type: functional; conditions: Human immunodeficiency virus 1, 3B, MT4, 72 h; read-out: CIC95
Liver microsomes [3] = experiment: Protein binding in rat liver microsomes per 60 mins in presence of NADPH; assay type: ADME, Microsome; conditions: 1 h
Method in brief: (§1)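 [14C]-labelled compound incubated with rat or human liver microsomes, with or without NADPH. Irreversibly bound radioactivity expressed as pmol equiv/mg/60 min.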

Liver microsomes [4] = experiment: Protein binding in human liver microsomes per 60 mins in absence of NADPH; assay type: ADME, Microsome; conditions: 1 h; method in brief: as §1
Plasma [5] = experiment: Protein binding in rat plasma after 2 hrs; assay type: ADME, cell-free
Method in brief: (§2)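 [14C]-labelled compound given to rats in vivo. Irreversibly bound radioactivity measured in plasma and liver at 2, 6 and 24 h, expressed as pmol equiv/mg protein.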

Liver [6] = experiment: Protein binding in rat liver after 24 hrs; assay type: ADME, tissue-based; method in brief: as §2
Liver microsomes [7] = experiment: Protein binding in rat liver microsomes per 60 mins in absence of NADPH; assay type: ADME, Microsome; conditions: 1 h; method in brief: as §1
Liver microsomes [8] = experiment: Protein binding in human liver microsomes per 60 mins in presence of NADPH; assay type: ADME, Microsome; conditions: 1 h; method in brief: as §1
Plasma [9] = experiment: Protein binding in rat plasma after 24 hrs; assay type: ADME, cell-free; method in brief: as §2
Liver [10] = experiment: Protein binding in rat liver after 2 hrs; assay type: ADME, tissue-based; method in brief: as §2
Plasma [11] = experiment: Protein binding in rat plasma after 6 hrs; assay type: ADME, cell-free; method in brief: as §2
Liver [12] = experiment: Protein binding in rat liver after 6 hrs; assay type: ADME, tissue-based; method in brief: as §2
[13] = Bioavailability in rat at 10 mg/kg, po; assay type: ADME, organism-based; conditions: in vivo
Method in brief: (§3)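 Rats dosed orally at 10 mg/kg as a solution in 1% aqueous methylcellulose. Plasma sampled through 24 h.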

Rattus norvegicus = species: Rattus norvegicus; experiment: Plasma concentration in rat after 2 to 24 hrs; assay type: ADME, organism-based; conditions: in vivo; method in brief: as §3

Sequence of Human immunodeficiency virus type 1 integrase (Q7ZJM1 whole entry): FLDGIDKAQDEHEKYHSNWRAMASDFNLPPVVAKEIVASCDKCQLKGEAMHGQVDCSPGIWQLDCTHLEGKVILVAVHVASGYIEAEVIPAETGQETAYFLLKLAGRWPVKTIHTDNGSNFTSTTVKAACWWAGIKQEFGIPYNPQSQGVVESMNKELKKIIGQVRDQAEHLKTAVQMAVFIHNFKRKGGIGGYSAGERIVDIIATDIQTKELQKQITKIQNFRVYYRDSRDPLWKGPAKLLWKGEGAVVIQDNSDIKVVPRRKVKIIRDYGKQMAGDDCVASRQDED

Row | IC50 [1] | SMILES | Activity (MT4) | IC95 [2] | other results
1 | 30 nM | O=C1c2c(O)c(O)c(Br)c(=O)n2CCN1Cc1ccc(F)cc1 | Non-toxic | 1000 nM | 
2 | 1040 nM | O=C1c2c(O)c(O)cc(=O)n2CCCN1Cc1ccc(F)cc1 |  |  | 
3 | 40 nM | O=C1c2c(O)c(O)cc(=O)n2CCN1Cc1ccc(F)c(Cl)c1 | Non-toxic | 250 nM | 
4 |  | O=C1c2[14c](O)[14c](O)cc(=O)n2CCN1Cc1ccc(F)cc1 |  |  | Activity (Liver microsomes [3]): 24.2 pmolequiv/mg; Activity (Liver microsomes [4]): 15.2 pmolequiv/mg; PPB (Plasma [5]): < 5 pmolequiv/mg; PPB (Liver [6]): < 5 pmolequiv/mg; Activity (Liver microsomes [7]): 24.7 pmolequiv/mg; Activity (Liver microsomes [8]): 19.6 pmolequiv/mg; PPB (Plasma [9]): < 5 pmolequiv/mg; PPB (Liver [10]): < 5 pmolequiv/mg; PPB (Plasma [11]): < 5 pmolequiv/mg; PPB (Liver [12]): < 5 pmolequiv/mg
5 | 380 nM | O=C1c2c(O)c(O)cc(=O)n2CCN1Cc1ccc(Cl)cc1 | Non-toxic | 1000 nM | 
6 | 20 nM | N#Cc1c(O)c(O)c2n(c1=O)CCN(Cc1ccc(F)cc1)C2=O | Non-toxic | > 1000 nM | 
7 | 40 nM | O=C1c2c(O)c(O)cc(=O)n2CCN1Cc1cccc(Cl)c1 | Non-toxic | 500 nM | 
8 | 370 nM | O=C1c2c(O)c(O)cc(=O)n2CCN1Cc1ccccc1Cl | Non-toxic | > 1000 nM | 
9 | 40 nM | O=c1c2c(O)c(O)cc(=O)n2ccn1Cc1ccc(F)cc1 |  |  | 
10 | 100 nM | O=C1c2c(O)c(O)cc(=O)n2CCN1Cc1ccc(F)cc1 | Non-toxic | 310 nM | bioavailability [13]: 69%; concentration (Rattus norvegicus): 500 nM
11 | 20 nM | O=C1c2c(O)c(O)c(I)c(=O)n2CCN1Cc1ccc(F)cc1 | Non-toxic | > 1000 nM | 
12 | 230 nM | O=C1c2c(O)c(O)cc(=O)n2CCN1Cc1ccccc1 | Non-toxic | 2500 nM | 
